From ChEMBL document CHEMBL2057140, “Design, synthesis, biological evaluation and molecular modeling of novel 1,3,4-oxadiazole derivatives based on Vanillic acid as potential immunosuppressive agents” (Bioorg Med Chem, 2012)
The source made the active and inactive calls. No cut-off for these calls is given here.

Legend:
[1] = Cytotoxicity against BALB/c mouse lymph node cells after 24 hrs by MTT assay; format: cell-based
Outline: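 Fresh BALB/C mouse lymph node cells, 5 × 10⁵ per well, given compounds at […] for 24 h at 37 °C, 5% CO₂; untreated cells served as control. MTT (4 mg/mL in PBS) added for the final 4 h, formazan dissolved in DMSO, absorbance read at 570 nm; CC₅₀ reported with SD.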

[2] = Immunosuppressive activity in BALB/c mouse T cells assessed as inhibition of ConA-induced T cell proliferation incubated 24 hrs post ConA-induction for 72 hrs by MTT assay; format: functional, cell-based
Outline: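 BALB/C lymph node cells, 5 × 10⁵ per well, stimulated with ConA at […] for 24 h, then left untreated or given compounds for 72 h. MTT (4 mg/mL in PBS) added for the last 4 h; proliferation read by MTT and IC₅₀ reported with SD.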

T-cell [3] = test: Selectivity index ratio of CC50 for BALB/c mouse lymph node cells to IC50 for BALB/c mouse ConA-induced T cell proliferation; format: functional
Outline: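 Ratio of the lymph node cell CC₅₀ from the 24 h MTT cytotoxicity assay to the IC₅₀ against ConA-stimulated proliferation from the 72 h MTT assay.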

[4] = biological target: Phosphatidylinositol 4,5-bisphosphate 3-kinase catalytic subunit gamma isoform (Homo sapiens, UniProt P48736); test: Inhibition of PI3Kgamma after 4 hrs
Sequence of Phosphatidylinositol 4,5-bisphosphate 3-kinase catalytic subunit gamma isoform (P48736 whole entry, canonical isoform): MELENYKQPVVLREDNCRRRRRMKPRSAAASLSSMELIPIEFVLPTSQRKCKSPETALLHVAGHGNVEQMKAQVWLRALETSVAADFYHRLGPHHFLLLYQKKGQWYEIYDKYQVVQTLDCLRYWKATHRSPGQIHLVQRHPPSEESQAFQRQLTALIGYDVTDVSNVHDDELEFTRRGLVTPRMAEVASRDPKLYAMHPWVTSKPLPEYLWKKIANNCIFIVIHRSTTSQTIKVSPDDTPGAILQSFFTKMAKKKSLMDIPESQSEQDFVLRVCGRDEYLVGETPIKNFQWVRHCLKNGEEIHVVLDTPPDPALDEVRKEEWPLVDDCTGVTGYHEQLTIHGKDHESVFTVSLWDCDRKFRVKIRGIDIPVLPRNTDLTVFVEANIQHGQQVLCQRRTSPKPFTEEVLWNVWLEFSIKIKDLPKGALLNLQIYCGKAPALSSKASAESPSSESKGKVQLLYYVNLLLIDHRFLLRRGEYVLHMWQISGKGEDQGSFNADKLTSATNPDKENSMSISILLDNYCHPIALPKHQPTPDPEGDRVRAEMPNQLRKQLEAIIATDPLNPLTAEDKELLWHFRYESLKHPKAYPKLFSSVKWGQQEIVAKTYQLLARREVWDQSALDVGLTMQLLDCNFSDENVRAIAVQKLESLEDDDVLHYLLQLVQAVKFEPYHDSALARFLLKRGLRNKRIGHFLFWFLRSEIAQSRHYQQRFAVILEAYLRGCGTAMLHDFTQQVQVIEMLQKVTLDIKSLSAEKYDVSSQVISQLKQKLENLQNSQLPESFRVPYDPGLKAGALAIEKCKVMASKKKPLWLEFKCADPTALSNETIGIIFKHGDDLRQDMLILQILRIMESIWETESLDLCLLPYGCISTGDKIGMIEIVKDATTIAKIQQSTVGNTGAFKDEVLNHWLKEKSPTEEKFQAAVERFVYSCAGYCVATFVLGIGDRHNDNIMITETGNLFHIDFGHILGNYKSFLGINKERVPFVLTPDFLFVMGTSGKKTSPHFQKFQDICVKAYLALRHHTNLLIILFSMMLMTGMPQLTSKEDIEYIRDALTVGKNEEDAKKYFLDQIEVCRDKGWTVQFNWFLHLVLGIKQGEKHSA

Mus musculus [5] = organism: Mus musculus; test: Inhibition of PI3K-mediated AKT inhibition in BALB/c mouse lymph node cells assessed as reduction in ConA-induced IL1 production at 5 uM incubated for 2 hrs prior to ConA-indution measured after 22 hrs by ELISA
Outline: (§1)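 Mouse lymph node cells kept in DMEM with 10% FBS, penicillin and streptomycin at 37 °C, 5% CO₂. Pre-treated with compound at […] or vehicle for 2 h, then with ConA at […] for 22 h. Media centrifuged, and IL-1, IL-6 and IL-10 quantified by mouse ELISA kits.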

Mus musculus [6] = organism: Mus musculus; test: Inhibition of PI3K-mediated AKT inhibition in BALB/c mouse lymph node cells assessed as reduction in ConA-induced IL6 production at 5 uM incubated for 2 hrs prior to ConA-indution measured after 22 hrs by ELISA; outline: as §1
Mus musculus [7] = organism: Mus musculus; test: Inhibition of PI3K-mediated AKT inhibition in BALB/c mouse lymph node cells assessed as reduction in ConA-induced IL10 production at 5 uM incubated for 2 hrs prior to ConA-indution measured after 22 hrs by ELISA; outline: as §1
T-cell [8] = test: Induction of apoptosis in BALB/c mouse ConA-activated T cells assessed as early apoptotic cells at 0.25 uM incubated 24 hrs-post ConA-activation for 24 hrs by AnnexinV-FITC based flow cytometry relative to vehicle treated control; format: functional
Outline: (§2)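 Lymph node cells, 3 × 10⁶ per well, stimulated with ConA at […] for 24 h, then exposed to compound at 0.25, 2.5 or 25 µM for 24 h. Cells harvested, stained with Annexin V-FITC and propidium iodide, and apoptotic fraction measured by flow cytometry.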

T-cell [9] = test: Induction of apoptosis in BALB/c mouse ConA-activated T cells assessed as early apoptotic cells at 2.5 uM incubated 24 hrs-post ConA-activation for 24 hrs by AnnexinV-FITC based flow cytometry relative to vehicle treated control; format: functional; outline: as §2
T-cell [10] = test: Induction of apoptosis in BALB/c mouse ConA-activated T cells assessed as early apoptotic cells at 25 uM incubated 24 hrs-post ConA-activation for 24 hrs by AnnexinV-FITC based flow cytometry relative to vehicle treated control; format: functional; outline: as §2
T-cell [11] = test: Induction of apoptosis in BALB/c mouse ConA-activated T cells incubated 24 hrs-post ConA-activation for 24 hrs by AnnexinV-FITC based flow cytometry; format: functional; outline: as §2

SMILES	CC50 at 24 h [1]	IC50 [2]	Ratio CC50/IC50 (T-cell [3])	other results
COc1cc(-c2nnc(SCc3ccccc3[N+](=O)[O-])o2)ccc1O	331 µM	9.6 µM	34.45	–
COc1cc(-c2nnc(SCc3ccc(Cl)cc3)o2)ccc1OCc1ccc(Cl)cc1	136 µM	17.2 µM	5	–
COc1cc(-c2nnc(SCc3ccc(F)cc3)o2)ccc1OCc1ccc(F)cc1	153 µM	12.9 µM	11.89	–
C/C=C/C[C@@H](C)[C@@H](O)[C@H]1C(=O)N[C@@H](CC)C(=O)N(C)CC(=O)N(C)[C@@H](CC(C)C)C(=O)N[C@@H](C(C)C)C(=O)N(C)[C@@H](CC(C)C)C(=O)N[C@@H](C)C(=O)N[C@H](C)C(=O)N(C)[C@@H](CC(C)C)C(=O)N(C)[C@@H](CC(C)C)C(=O)N(C)[C@@H](C(C)C)C(=O)N1C [CYCLOSPORINE]	–	–	82.19	–
COc1cc(-c2nnc(SCc3c(F)cccc3F)o2)ccc1O	575 µM	10.1 µM	57.1	–
COc1cc(-c2nnc(SCc3ccccc3C)o2)ccc1OCc1ccccc1C	195 µM	18.9 µM	15.19	–
COc1cc(-c2nnc(SCc3cccc([N+](=O)[O-])c3)o2)ccc1OCc1cccc([N+](=O)[O-])c1	168 µM	12.2 µM	13.75	–
COc1cc(-c2nnc(SCc3ccccc3)o2)ccc1OCc1ccccc1	197 µM	13.3 µM	14.79	–
COc1cc(-c2nnc(SCc3ccc(F)cc3)o2)ccc1O	685 µM	8.19 µM	83.62	–
COc1cc(-c2nnc(SCc3ccccc3F)o2)ccc1OCc1ccccc1F	171 µM	4.76 µM	35.89	IC50 [4]: 5.12 µM; inhibition (Mus musculus [5]): Active; inhibition (Mus musculus [6]): Active; inhibition (Mus musculus [7]): Active
COc1cc(-c2nnc(SCc3ccc(F)cc3F)o2)ccc1O	520 µM	9.69 µM	53.67	–
COc1cc(-c2nnc(SCc3ccc(F)cc3F)o2)ccc1OCc1ccc(F)cc1F	182 µM	12.9 µM	14.1	–
COc1cc(-c2nnc(SCc3c(F)cccc3F)o2)ccc1OCc1c(F)cccc1F	179 µM	5.22 µM	34.21	IC50 [4]: 5.74 µM
COc1cc(-c2nnc(SCc3cccc(Br)c3)o2)ccc1O	382 µM	48.1 µM	7.95	–
COc1cc(-c2nnc(SCc3ccc([N+](=O)[O-])cc3)o2)ccc1O	688 µM	14.2 µM	48.6	–
COc1cc(-c2nnc(SCc3ccccc3Br)o2)ccc1O	363 µM	17.8 µM	20.42	–
COc1cc(-c2nnc(SCc3cccc(Cl)c3)o2)ccc1OCc1cccc(Cl)c1	178 µM	15.8 µM	11.23	–
COc1cc(-c2nnc(SCc3ccc(Cl)cc3)o2)ccc1O	480 µM	11.1 µM	43.35	–

SMILES	CC50 at 24 h [1]	IC50 [2]	Ratio CC50/IC50 (T-cell [3])	other results
COc1cccc(CSc2nnc(-c3ccc(O)c(OC)c3)o2)c1	389 µM	7.41 µM	52.55	IC50 [4]: 2.87 µM
COc1cc(-c2nnc(SCc3ccc(Br)cc3)o2)ccc1OCc1ccc(Br)cc1	225 µM	17.3 µM	12.99	–
COc1cc(-c2nnc(SCc3ccc([N+](=O)[O-])cc3)o2)ccc1OCc1ccc([N+](=O)[O-])cc1	156 µM	7.6 µM	20.48	–
COc1cc(-c2nnc(SCc3ccccc3Br)o2)ccc1OCc1ccccc1Br	151 µM	8.71 µM	17.33	–
COc1cc(-c2nnc(SCc3cccc([N+](=O)[O-])c3)o2)ccc1O	392 µM	16 µM	24.59	–
COc1cc(-c2nnc(SCc3ccccc3F)o2)ccc1O	474 µM	5.79 µM	81.82	–
COc1cc(-c2nnc(SCc3ccccc3)o2)ccc1O	211 µM	1.25 µM	168.83	IC50 [4]: 1.34 µM; Activity (T-cell [8]): 2.43%; Activity (T-cell [9]): 4.34%; Activity (T-cell [10]): 4.98%; Activity (T-cell [11]): Dose-dependent effect; inhibition (Mus musculus [5]): Active; inhibition (Mus musculus [6]): Active; inhibition (Mus musculus [7]): Active
COc1cc(-c2nnc(SCc3cccc(Cl)c3)o2)ccc1O	470 µM	8.29 µM	56.74	–
COc1cccc(COc2ccc(-c3nnc(SCc4cccc(OC)c4)o3)cc2OC)c1	242 µM	10.1 µM	24.04	–
COc1cc(-c2nnc(SCc3ccc(C)cc3)o2)ccc1OCc1ccc(C)cc1	275 µM	9.06 µM	30.38	–
COc1cc(-c2nnc(SCc3ccccc3C)o2)ccc1O	592 µM	8.42 µM	70.36	IC50 [4]: 6.48 µM
COc1cc(-c2nnc(SCc3cccc(Br)c3)o2)ccc1OCc1cccc(Br)c1	161 µM	9.12 µM	17.66	–
COc1cc(-c2nnc(SCc3cc(F)cc(F)c3)o2)ccc1OCc1cc(F)cc(F)c1	266 µM	14.4 µM	18.49	–
COc1cc(-c2nnc(SCc3ccccc3Cl)o2)ccc1O	564 µM	8.43 µM	66.94	–
COc1cc(-c2nnc(SCc3ccc(C)cc3)o2)ccc1O	549 µM	6.21 µM	88.5	IC50 [4]: 7.41 µM
COc1cc(-c2nnc(SCc3ccc(Br)cc3)o2)ccc1O	455 µM	8.83 µM	51.58	–
COc1cc(-c2nnc(SCc3ccccc3Cl)o2)ccc1OCc1ccccc1Cl	144 µM	10.6 µM	8.67	–
